Test results from ChEMBL document CHEMBL1681647, “Targeting bacterial biofilms: design of a terpenoid-like library as non-toxic anti-biofilm compounds” (Bioorg Med Chem Lett, 2011).
Active and inactive are the calls of the source. The calls are words filed in the database; no cut-off is given here.

How the values were obtained:
[1] = system: Pseudoalteromonas sp. D41; assay: Antibacterial activity against Pseudoalteromonas sp. D41 assessed as inhibition of bacterial growth up to 100 uM; format: functional
Outline: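 Growth assay with D41 grown in VNSS at 20 °C, shaken at 120 rpm and sampled in exponential phase, then subcultured at OD600 0.1. Compound was added at concentrations from 1 to 100 in triplicate, with a growth control and a solvent (DMSO or methanol) control. Plates were shaken at 120 rpm at 20 °C and OD600 was read hourly.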

[2] = system: Pseudoalteromonas sp. D41; assay: Antibiofilm activity in Pseudoalteromonas sp. D41 assessed as bacterial adhesion at 500 uM after 15 mins using DAPI staining by micro-plate fluorescence reader; format: functional; settings: in the assay text read “15 h” for “15 mins”
Outline: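 Single-concentration screen at 500 in triplicate. D41 was grown in VNSS at 20 °C to stationary phase, then resuspended in artificial sea water at OD600 0.2–0.4. Incubation was 15 h at 20 °C with an ASW adhesion control. Wells were NaCl-washed and fixed in 2% formaldehyde for 90 min at 4 °C, then DAPI-stained. Fluorescence of the ethanol-solubilized dye was read at 380 nm excitation and 495 nm emission.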

[3] = system: Pseudoalteromonas sp. D41; assay: Antibiofilm activity in Pseudoalteromonas sp. D41 assessed as bacterial adhesion after 15 h using DAPI staining by micro-plate fluorescence reader; settings: Pseudoalteromonas sp. D41, 15 h
[4] = system: Pseudoalteromonas sp. D41; assay: Antibiofilm activity in Pseudoalteromonas sp. D41 assessed as bacterial adhesion at 500 uM after 15 h using DAPI staining by micro-plate fluorescence reader

SMILES: CC(C)=CCC/C(C)=C/COCc1cn(-c2cccc(C(=O)O)c2)nn1
- inhibition [1]: inactive
- Activity [2]: 32%
- EC50 [3]: 74 µM

SMILES: COc1ccc(-c2cn(C/C=C(\C)CC/C=C(\C)CCC=C(C)C)nn2)cc1
- Activity [2]: 46%

SMILES: COc1cc(OC)cc(-n2cc(COC/C=C(\C)CCC=C(C)C)nn2)c1
- Activity [2]: 76%

SMILES: COc1ccccc1-n1cc(COC/C=C(\C)CCC=C(C)C)nn1
- Activity [2]: 29%
- EC50 [3]: 166 µM

SMILES: COc1cc(OC)cc(-n2cc(COC/C=C(\C)CC/C=C(\C)CCC=C(C)C)nn2)c1
- Activity [2]: 76%

SMILES: COc1ccc(-n2cc(COC/C=C(\C)CCC=C(C)C)nn2)cc1
- Activity [2]: 20%
- EC50 [3]: 276 µM

SMILES: COc1cc(-n2cc(COC/C=C(\C)CCC=C(C)C)nn2)cc(OC)c1OC
- Activity [2]: 36%

SMILES: COc1cc(OC)cc(-c2cn(C/C=C(\C)CC/C=C(\C)CCC=C(C)C)nn2)c1
- Activity [2]: 0%
- EC50 [3]: 71 µM

SMILES: CC(C)=CCC/C(C)=C/COCc1cn(-c2ccc(O)cc2)nn1
- Activity [2]: >90%

SMILES: COc1ccc(-n2cc(COC/C=C(\C)CC/C=C(\C)CCC=C(C)C)nn2)cc1
- Activity [2]: 24%
- EC50 [3]: 117 µM

SMILES: COc1cc(-n2cc(COC/C=C(\C)CC/C=C(\C)CCC=C(C)C)nn2)cc(OC)c1OC
- Activity [2]: 50%

SMILES: CC(C)=CCC/C(C)=C/Cn1cc(-c2cccc(O)c2)nn1
- Activity [2]: 30%

SMILES: COc1ccccc1-c1cn(C/C=C(\C)CCC=C(C)C)nn1
- Activity [2]: 90%

SMILES: CC(C)=CCC/C(C)=C/COCc1cn(-c2cccc(O)c2)nn1
- Activity [2]: 55%

SMILES: COc1ccc(-c2cn(C/C=C(\C)CCC=C(C)C)nn2)cc1
- Activity [2]: 3%

SMILES: COc1cccc(-c2cn(C/C=C(\C)CCC=C(C)C)nn2)c1
- Activity [2]: 90%

SMILES: COc1cccc(-n2cc(COC/C=C(\C)CC/C=C(\C)CCC=C(C)C)nn2)c1
- Activity [2]: 25%
- EC50 [3]: 198 µM

SMILES: CC(C)=CC(=O)C/C(C)=C/CC/C(C)=C/CC/C(C)=C/CO [ELEGANOLONE]
- Activity [2]: 17%
- EC50 [3]: 174 µM

SMILES: CC(C)=C[C@@H](O)C/C(C)=C/CC/C(C)=C/CC/C(C)=C/CO [ELEGANEDIOL]
- Activity [2]: 14%
- EC50 [3]: 224 µM

SMILES: COc1cccc(-c2cn(C/C=C(\C)CC/C=C(\C)CCC=C(C)C)nn2)c1
- Activity [4]: 15%

SMILES: COc1cc(OC)cc(-c2cn(C/C=C(\C)CCC=C(C)C)nn2)c1
- Activity [2]: 90%

SMILES: CC(C)=CCC/C(C)=C/CC/C(C)=C/Cn1cc(-c2cccc(O)c2)nn1
- Activity [2]: 34%

SMILES: CC(C)=CCC/C(C)=C/COCc1cn(-c2ccc(C(=O)O)cc2)nn1
- Activity [2]: 39%

SMILES: CC(C)=CCC/C(C)=C/CC/C(C)=C/COCc1cn(-c2ccc(O)cc2)nn1
- Activity [2]: 73%

SMILES: CC(C)=CCC/C(C)=C/CC/C(C)=C/COCc1cn(-c2cccc(C(=O)O)c2)nn1
- Activity [2]: >90%

SMILES: COc1cccc(-n2cc(COC/C=C(\C)CCC=C(C)C)nn2)c1
- inhibition [1]: inactive
- Activity [2]: 19%
- EC50 [3]: 103 µM

SMILES: CC(C)=CCC/C(C)=C/CC/C(C)=C/COCc1cn(-c2cccc(O)c2)nn1
- Activity [2]: >90%

SMILES: CC(C)=CCC/C(C)=C/CC/C(C)=C/COCc1cn(-c2ccc(C(=O)O)cc2)nn1
- Activity [2]: >90%

SMILES: COc1ccccc1-n1cc(COC/C=C(\C)CC/C=C(\C)CCC=C(C)C)nn1
- Activity [2]: 35%
